ChEMBL document CHEMBL1800057, “Discovery of dual inducible/neuronal nitric oxide synthase (iNOS/nNOS) inhibitor development candidate 4-((2-cyclobutyl-1H-imidazo[4,5-b]pyrazin-1-yl)methyl)-7,8-difluoroquinolin-2(1H)-one (KD7332) part 2: identification of a novel, potent, and selective series of benzimidazole-quinolinone …” (J Med Chem, 2010)

Key:
Homo sapiens [1] = species on record: Homo sapiens; assay: Ratio of IC50 for human eNOS to EC50 for human iNOS
Homo sapiens [2] = species on record: Homo sapiens; assay: Ratio of IC50 for human nNOS to EC50 for human iNOS
[3] = target: Nitric oxide synthase, inducible (Homo sapiens, UniProt P35228); assay: Inhibition of human iNOS expressed in HEK293 cells assessed as inhibition of nitric oxide production after 18 hrs using 2,3-diaminonaphthalene by fluorescence assay; format: cell-based
Outline: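 HEK293 cells grown to ~70% confluence in DMEM/10% FBS with pen/strep, transiently transfected with 10 μg human or murine iNOS plasmid plus Fugene 6 for 4 h at 37 °C, 10% CO2. Cells replated at 5e5 cells/mL and dosed with compound at once; 1400W (100 μM final) as positive control. After 18 h, DAN (10 μg/mL final) in HCl (0.1 N final) added for 20 min at room temperature. Fluorescence read after NaOH (0.12 N final).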

Nitric oxide synthase 1 [4] = target: T1, Nitric oxide synthase 1 (Homo sapiens, UniProt P29475); assay: Inhibition of human nNOS expressed in HEK293 cells assessed as inhibition ionomycin induced nitric oxide production incubated for 24 hrs measured after 18 hrs of ionomycin challenge using 2,3-diaminonaphthalene by fluorescence assay; format: cell-based
Outline: (§1)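 HEK293 cells transfected for 4 h at 37 °C with human nNOS (10 μg) or human eNOS (15 μg) plasmid (Fugene 6, 3:1). Cells replated at 5e5 cells/mL and dosed with compound at once; SEITU (100 μM final) as positive control. After 24 h, cells activated with A23187 (83 nM final) for eNOS or ionomycin (30 μM final) for nNOS. NO read 18 h later as nitrite-DAN fluorescence.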

[5] = target: T2, Nitric oxide synthase 3 (Homo sapiens) (UniProt P29474); assay: Inhibition of human eNOS expressed in HEK293 cells assessed as inhibition A23187 induced nitric oxide production at 100 uM incubated for 24 hrs measured after 18 hrs of […] challenge using 2,3-diaminonaphthalene by fluorescence assay; format: cell-based
T2 sequence (whole entry): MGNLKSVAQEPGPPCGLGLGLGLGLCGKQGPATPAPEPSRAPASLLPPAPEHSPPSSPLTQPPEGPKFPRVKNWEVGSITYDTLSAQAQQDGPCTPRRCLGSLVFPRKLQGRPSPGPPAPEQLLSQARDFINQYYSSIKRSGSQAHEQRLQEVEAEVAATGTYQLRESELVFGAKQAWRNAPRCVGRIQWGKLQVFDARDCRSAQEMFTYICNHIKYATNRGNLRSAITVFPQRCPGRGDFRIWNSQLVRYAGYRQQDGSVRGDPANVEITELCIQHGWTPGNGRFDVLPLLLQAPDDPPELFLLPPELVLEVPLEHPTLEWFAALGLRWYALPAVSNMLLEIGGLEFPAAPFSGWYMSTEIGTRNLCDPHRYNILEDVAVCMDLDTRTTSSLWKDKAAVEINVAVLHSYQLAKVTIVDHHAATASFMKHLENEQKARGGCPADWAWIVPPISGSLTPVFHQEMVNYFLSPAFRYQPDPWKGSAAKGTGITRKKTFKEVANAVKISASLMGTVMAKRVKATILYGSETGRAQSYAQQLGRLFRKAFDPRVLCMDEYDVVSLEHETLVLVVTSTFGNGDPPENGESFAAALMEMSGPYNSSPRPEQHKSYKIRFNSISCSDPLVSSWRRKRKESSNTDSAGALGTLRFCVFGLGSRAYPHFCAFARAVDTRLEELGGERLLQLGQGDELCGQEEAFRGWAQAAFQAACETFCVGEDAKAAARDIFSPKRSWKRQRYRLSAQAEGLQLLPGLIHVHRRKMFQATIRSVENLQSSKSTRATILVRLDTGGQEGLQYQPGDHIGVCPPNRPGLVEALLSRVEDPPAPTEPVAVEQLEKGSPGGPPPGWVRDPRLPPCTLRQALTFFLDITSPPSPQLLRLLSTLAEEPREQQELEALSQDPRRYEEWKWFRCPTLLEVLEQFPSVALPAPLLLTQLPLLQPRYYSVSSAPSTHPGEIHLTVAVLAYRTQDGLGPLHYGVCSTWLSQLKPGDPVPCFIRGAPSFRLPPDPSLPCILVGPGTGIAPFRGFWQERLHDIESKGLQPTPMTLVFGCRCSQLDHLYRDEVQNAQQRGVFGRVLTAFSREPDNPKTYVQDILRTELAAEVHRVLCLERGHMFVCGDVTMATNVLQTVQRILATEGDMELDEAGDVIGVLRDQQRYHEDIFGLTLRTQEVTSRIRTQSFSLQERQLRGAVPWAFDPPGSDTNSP

Nitric oxide synthase 3 = target: T3, Nitric oxide synthase 3 (Homo sapiens, UniProt P29474); assay: Inhibition of human eNOS expressed in HEK293 cells assessed as inhibition A23187 induced nitric oxide production incubated for 24 hrs measured after 18 hrs of […] challenge using 2,3-diaminonaphthalene by fluorescence assay; format: cell-based; outline: as §1
T3 sequence (P29474 whole entry): T2 sequence (whole entry)

Liver = assay: Half life in mouse liver microsomes assessed as formation of oxidation product and glucuronide conjugate; format: ADME, Microsome
Outline: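 Mouse liver microsomes run under combined phase I oxidation and phase II glucuronide conjugation; half-life reported in minutes.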

Nitric oxide synthase 1 [6] = target: T1, Nitric oxide synthase 1; assay: Inhibition of human nNOS expressed in HEK293 cells assessed as inhibition ionomycin induced nitric oxide production at 10 uM incubated for 24 hrs measured after 18 hrs of ionomycin challenge using 2,3-diaminonaphthalene by fluorescence assay; format: cell-based

T1 sequence (P29475 whole entry): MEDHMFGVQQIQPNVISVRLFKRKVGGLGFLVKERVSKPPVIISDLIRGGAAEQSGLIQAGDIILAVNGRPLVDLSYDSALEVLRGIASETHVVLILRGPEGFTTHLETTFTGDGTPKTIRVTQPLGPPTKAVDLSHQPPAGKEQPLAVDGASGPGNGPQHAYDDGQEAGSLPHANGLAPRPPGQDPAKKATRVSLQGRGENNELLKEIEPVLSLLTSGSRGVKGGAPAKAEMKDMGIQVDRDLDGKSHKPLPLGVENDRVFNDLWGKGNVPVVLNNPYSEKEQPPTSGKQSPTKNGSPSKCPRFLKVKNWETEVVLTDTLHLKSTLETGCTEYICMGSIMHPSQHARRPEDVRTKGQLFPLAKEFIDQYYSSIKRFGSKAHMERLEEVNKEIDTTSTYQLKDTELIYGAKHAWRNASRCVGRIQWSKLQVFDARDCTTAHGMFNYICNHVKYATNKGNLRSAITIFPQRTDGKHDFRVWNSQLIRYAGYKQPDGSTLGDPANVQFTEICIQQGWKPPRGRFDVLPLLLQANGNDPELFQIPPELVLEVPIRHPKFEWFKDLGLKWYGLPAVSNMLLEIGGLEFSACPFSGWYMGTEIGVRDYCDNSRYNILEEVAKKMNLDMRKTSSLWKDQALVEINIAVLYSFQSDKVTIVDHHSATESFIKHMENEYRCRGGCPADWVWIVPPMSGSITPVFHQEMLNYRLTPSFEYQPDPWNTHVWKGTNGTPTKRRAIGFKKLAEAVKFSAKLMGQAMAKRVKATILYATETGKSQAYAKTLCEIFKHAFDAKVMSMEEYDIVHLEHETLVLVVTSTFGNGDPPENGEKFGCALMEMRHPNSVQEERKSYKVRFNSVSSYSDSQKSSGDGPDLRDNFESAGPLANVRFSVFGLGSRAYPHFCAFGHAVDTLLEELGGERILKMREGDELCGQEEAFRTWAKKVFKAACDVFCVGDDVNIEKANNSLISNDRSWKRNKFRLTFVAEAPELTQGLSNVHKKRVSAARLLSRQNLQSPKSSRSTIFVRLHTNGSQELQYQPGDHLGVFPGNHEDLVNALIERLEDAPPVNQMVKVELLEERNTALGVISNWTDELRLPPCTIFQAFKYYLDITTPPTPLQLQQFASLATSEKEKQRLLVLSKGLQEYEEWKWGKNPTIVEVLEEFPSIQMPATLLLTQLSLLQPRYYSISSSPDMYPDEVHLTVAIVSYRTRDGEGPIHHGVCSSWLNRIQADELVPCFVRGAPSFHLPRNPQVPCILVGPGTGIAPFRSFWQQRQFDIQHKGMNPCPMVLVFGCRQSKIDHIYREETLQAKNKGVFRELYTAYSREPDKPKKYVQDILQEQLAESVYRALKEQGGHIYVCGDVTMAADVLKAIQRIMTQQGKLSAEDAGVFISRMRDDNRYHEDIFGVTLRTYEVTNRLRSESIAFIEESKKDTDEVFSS
Sequence of Nitric oxide synthase, inducible (P35228 whole entry): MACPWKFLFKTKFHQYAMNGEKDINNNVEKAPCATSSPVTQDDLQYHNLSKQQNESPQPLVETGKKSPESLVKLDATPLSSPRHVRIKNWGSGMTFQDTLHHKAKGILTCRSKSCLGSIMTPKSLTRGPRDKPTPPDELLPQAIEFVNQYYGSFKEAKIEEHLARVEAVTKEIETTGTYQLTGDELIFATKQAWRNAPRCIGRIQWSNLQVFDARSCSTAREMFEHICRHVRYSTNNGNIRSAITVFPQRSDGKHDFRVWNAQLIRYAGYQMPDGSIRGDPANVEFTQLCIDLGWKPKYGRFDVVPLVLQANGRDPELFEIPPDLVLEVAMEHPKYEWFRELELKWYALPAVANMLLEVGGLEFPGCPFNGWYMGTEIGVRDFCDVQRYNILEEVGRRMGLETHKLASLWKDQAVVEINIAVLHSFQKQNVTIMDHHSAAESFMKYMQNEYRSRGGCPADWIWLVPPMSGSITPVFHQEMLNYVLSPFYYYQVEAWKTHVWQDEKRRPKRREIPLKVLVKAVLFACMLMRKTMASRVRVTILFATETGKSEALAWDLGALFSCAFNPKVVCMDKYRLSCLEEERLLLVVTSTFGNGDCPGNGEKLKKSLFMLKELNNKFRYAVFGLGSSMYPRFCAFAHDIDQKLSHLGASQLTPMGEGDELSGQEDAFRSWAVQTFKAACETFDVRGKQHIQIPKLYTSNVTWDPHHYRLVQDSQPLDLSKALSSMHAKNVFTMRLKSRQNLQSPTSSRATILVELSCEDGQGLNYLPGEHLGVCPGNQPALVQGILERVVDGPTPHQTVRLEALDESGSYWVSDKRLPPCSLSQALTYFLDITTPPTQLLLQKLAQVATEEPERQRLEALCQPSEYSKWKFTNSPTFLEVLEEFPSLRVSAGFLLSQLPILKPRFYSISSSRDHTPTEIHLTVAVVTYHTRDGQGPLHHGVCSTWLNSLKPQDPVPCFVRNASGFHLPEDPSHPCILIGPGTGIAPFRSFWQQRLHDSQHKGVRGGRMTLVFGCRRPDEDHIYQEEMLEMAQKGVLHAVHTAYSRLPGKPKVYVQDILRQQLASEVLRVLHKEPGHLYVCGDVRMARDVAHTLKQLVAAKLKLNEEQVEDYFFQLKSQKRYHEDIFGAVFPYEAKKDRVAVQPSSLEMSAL

Row | Compound | Ratio EC50 (Homo sapiens [1]) | Ratio EC50 (Homo sapiens [2]) | EC50 [3] | EC50 (Nitric oxide synthase 1 [4]) | inhibition [5] | EC50 (Nitric oxide synthase 3) | t1/2 (Liver) | inhibition (Nitric oxide synthase 1 [6])
1 | O=c1cc(Cn2c(-c3cncs3)nc3ccccc32)c2ccc(F)c(F)c2[nH]1 | > 12 | > 12 | 8600 nM | > 10000 nM | < 50% | > 100 µM | 43 min | < 50%
2 | Cc1ncsc1C(=O)N(Cc1cc(=O)[nH]c2c(F)cccc12)c1ccccc1 | > 500 | > 50 |  |  |  |  |  | 
3 | O=c1cc(Cn2c(C3CC(F)(F)C3)nc3nccnc32)c2cccc(F)c2[nH]1 | > 460 | 14 |  |  |  |  |  | 
4 | Cc1ccncc1-c1nc2ccccc2n1Cc1cc(=O)[nH]c2c(F)c(F)ccc12 | > 8 | > 1 | 12000 nM | > 10000 nM | < 50% | > 100 µM | > 120 min | < 50%
5 | O=c1cc(Cn2c(C3CCC3)nc3cnccc32)c2ccc(F)c(F)c2[nH]1 | 1.2 | 1.3 | 18000 nM | 24000 nM |  | 21 µM | > 120 min | 
6 | O=c1cc(Cn2c(-c3ccncc3)nc3ccccc32)c2ccc(F)c(F)c2[nH]1 | 1.9 | 1.3 | 2200 nM | 2900 nM |  | 4.2 µM | 64 min | 
7 | Cn1cncc1-c1nc2ccccc2n1Cc1cc(=O)[nH]c2c(F)c(F)ccc12 | 1 | 5.3 | 5900 nM | > 10000 nM |  | 5.8 µM | > 120 min | < 50%
8 | CC(C)c1nc2nccnc2n1Cc1cc(=O)[nH]c2c(F)c(F)ccc12 | 15 | 0.7 | 850 nM | 610 nM |  | 13 µM | > 120 min | 
9 | O=c1cc(Cn2c(C3CC3)nc3ccccc32)c2ccc(F)c(F)c2[nH]1 | 4.3 | 0.9 | 1600 nM | 1400 nM |  | 6.8 µM | > 120 min | 
10 | CC(C)CCc1nc2ccccc2n1Cc1cc(=O)[nH]c2c(F)c(F)ccc12 | > 74 | 0.5 | 1360 nM | 650 nM | < 50% | > 100 µM | > 120 min | 
11 | O=c1cc(Cn2c(C3CCCCC3)nc3ccccc32)c2ccc(F)c(F)c2[nH]1 | > 11 | 0.6 | 8900 nM | 5000 nM | < 50% | > 100 µM | > 120 min | 
12 | CC(C)Cc1nc2nccnc2n1Cc1cc(=O)[nH]c2c(F)c(F)ccc12 | 440 | 3.4 |  |  |  |  |  | 
13 | CCc1nc2ccccc2n1Cc1cc(=O)[nH]c2c(F)c(F)ccc12 | 0.4 | > 2 | 4300 nM | > 10000 nM |  | 1.6 µM | > 120 min | < 50%
14 | Cc1ncsc1-c1nc2ccccc2n1Cc1cc(=O)[nH]c2c(F)cccc12 | 4.1 | 1.2 | 3700 nM | 4300 nM |  | 15 µM | > 120 min | 

Second part, the compound after the results:

Row | Ratio EC50 (Homo sapiens [1]) | Ratio EC50 (Homo sapiens [2]) | EC50 [3] | EC50 (Nitric oxide synthase 1 [4]) | inhibition [5] | EC50 (Nitric oxide synthase 3) | t1/2 (Liver) | inhibition (Nitric oxide synthase 1 [6]) | Compound
15 | > 670 | 13 | 150 nM | 2000 nM | < 50% | > 100 µM | 86 min |  | O=c1cc(Cn2c(C3CCC3)nc3c(C(F)(F)F)ccnc32)c2ccc(F)c(F)c2[nH]1
16 | > 370 | 2.8 | 270 nM | 760 nM | < 50% | > 100 µM | 36 min |  | O=c1cc(Cn2c(C3CCC3)nc3c(Cl)ccnc32)c2ccc(F)c(F)c2[nH]1
17 | 77 | 9.2 | 120 nM | 1100 nM |  | 9.2 µM | > 120 min |  | O=c1cc(Cn2c(C3CC(F)(F)C3)nc3nccnc32)c2ccc(F)c(F)c2[nH]1
18 | > 560 | 7.2 | 180 nM | 1300 nM | < 50% | > 100 µM | 50 min |  | O=c1cc(Cn2c(C3CCC3)nc3cccnc32)c2ccc(F)c(F)c2[nH]1
19 | > 350 | 23 | 290 nM | 6800 nM |  | > 100 µM | > 120 min |  | CC(C)Cc1nc2nccnc2n1Cc1cc(=O)[nH]c2c(F)cccc12
20 | 3.8 | 2.9 | 340 nM | 990 nM |  | 1.3 µM | > 120 min |  | Cc1cnccc1-c1nc2ccccc2n1Cc1cc(=O)[nH]c2c(F)c(F)ccc12
21 | 5.4 | 1.2 | 540 nM | 650 nM |  | 2.9 µM | 28 min |  | O=c1cc(Cn2c(CC3CCC3)nc3ccccc32)c2ccc(F)c(F)c2[nH]1
22 | 15 | 0.9 | 590 nM | 520 nM |  | 8.8 µM | > 120 min |  | O=c1cc(Cn2c(C3CCC3)nc3ncccc32)c2ccc(F)c(F)c2[nH]1
23 | > 133 | 1 | 750 nM | 770 nM | < 50% | > 100 µM | > 120 min |  | O=c1cc(Cn2c(C3CCCC3)nc3ccccc32)c2ccc(F)c(F)c2[nH]1
24 | > 800 |  | 270 nM | 1600 nM | < 50% | > 100 µM | 92 min |  | Cc1ccnc2c1nc(C1CCC1)n2Cc1cc(=O)[nH]c2c(F)c(F)ccc12
25 | > 480 | 6.2 | 210 nM | 1300 nM | < 50% | > 100 µM | > 120 min |  | COc1ccnc2c1nc(C1CCC1)n2Cc1cc(=O)[nH]c2c(F)c(F)ccc12
26 | 6.5 | 1.6 | 600 nM | 950 nM |  | 3.9 µM | > 120 min |  | O=c1cc(Cn2c(CC3CC3)nc3ccccc32)c2ccc(F)c(F)c2[nH]1
27 | 1.8 | 0.9 | 730 nM | 690 nM |  | 1.3 µM | > 120 min |  | CCCc1nc2ccccc2n1Cc1cc(=O)[nH]c2c(F)c(F)ccc12
28 | > 360 | 3.6 | 280 nM | 1000 nM |  | > 100 µM | > 120 min |  | O=c1cc(Cn2c(C3CCCC3)nc3nccnc32)c2ccc(F)c(F)c2[nH]1
29 | > 220 | 1.6 | 460 nM | 730 nM | < 50% | > 100 µM |  |  | O=c1cc(Cn2c(C3CCC3)nc3ccncc32)c2ccc(F)c(F)c2[nH]1
